Values after ≈ are worked out from the molar mass of the structure shown. Active and inactive are the calls of the source.

Assay [1] deals with Staphylococcus epidermidis. Briefly: Bactericidal activity against Staphylococcus epidermidis ATCC 12228 measured after 18 hrs by CLSI broth dilution method. Type of assay: functional. Conditions: ATCC 12228, 18 h. A digest of the protocol: (§1)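 Strains stored at -80 °C and subcultured twice on tryptic soy agar before testing. Compounds dissolved in DMSO. […] MBC then determined per CLSI recommendations.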

The subject of assay [2] is Pseudomonas aeruginosa. Briefly: Antibacterial activity against Pseudomonas aeruginosa ATCC 27853 measured after 18 hrs by CLSI broth dilution method. Conditions: ATCC 27853, 18 h. It is filed as functional. Put shortly: (§2)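 Broth MIC in Mueller-Hinton II broth following CLSI, compounds dissolved in DMSO. Strains subcultured twice on tryptic soy agar before testing. Growth read after 35 °C, 18 h.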
(Broth dilution looks for growth in wells or tubes with falling amounts of substance.)

The subject of assay [3] is Enterococcus faecium. Briefly: Antibacterial activity against Enterococcus faecium ATCC 6057 measured after 18 hrs by CLSI broth dilution method. Type of assay: functional. Conditions: ATCC 6057, 18 h. A digest of the protocol: as §2
Assay [4] concerns Escherichia coli. Briefly: Antibacterial activity against Escherichia coli ATCC 25922 assessed as fold reduction of MIC in presence of efflux pump inhibitor PAbetaN incubated for 18 hrs by CLSI broth microdilution method. It is filed as functional. Put shortly: (§3)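 MICs determined with and without PAβN at 50 mg/L in Mueller-Hinton broth containing 1 mM MgSO₄. 2-fold serial dilutions per CLSI. Fold change taken from the paired MICs after 35 °C, 18 h.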

In assay [5] the test system is Candida albicans. Briefly: Antifungal activity against Candida albicans ATCC 90028 assessed as diameter of zone inhibition incubated for 24 hrs by CLSI disc diffusion method. It is filed as functional. A digest of the protocol: (§4)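 Yeast disc diffusion on Mueller-Hinton agar supplemented with 2% glucose and 0.5 mg/L methylene blue. Compounds in DMSO. Yeasts subcultured on Sabouraud dextrose agar before testing. Zones read after 35 °C, 24 h.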

The subject of assay [6] is Stenotrophomonas maltophilia. Briefly: Antibacterial activity against Stenotrophomonas maltophilia ATCC 13637 assessed as diameter of zone inhibition measured after 18 hrs by CLSI disc diffusion method. It is filed as functional. Put shortly:
(§5)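 Disc diffusion on Mueller-Hinton II agar. Compounds dissolved in DMSO. Strains stored at -80 °C and subcultured twice on tryptic soy agar before testing. Inhibition zones read after 35 °C, 18 h.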
(A growth-free zone around the sample is the usual read-out of agar diffusion tests.)

The subject of assay [7] is Pichia kudriavzevii. Briefly: Antifungal activity against Candida krusei ATCC 6258 assessed as decrease in fungal cell growth at 0.78 to 12.5 mg/L incubated for 24 hrs by CLSI broth dilution method. Type of assay: functional. Conditions: ATCC 6258, 24 h. A digest of the protocol:
(§6)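 Yeast broth dilution in RPMI 1640 with 2% glucose, compounds in DMSO. Yeasts pre-grown on Sabouraud dextrose agar. Growth read after 35 °C, 24 h.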

Assay [8] concerns Klebsiella pneumoniae. Briefly: Antibacterial activity against Klebsiella pneumoniae ATCC 13883 measured after 18 hrs by CLSI broth dilution method. Type of assay: functional. The settings on record: ATCC 13883, 18 h. A digest of the protocol:
as §2

Assay [9] concerns Staphylococcus aureus. Briefly: Bactericidal activity against Staphylococcus aureus ATCC 6538P measured after 18 hrs by CLSI broth dilution method. Type of assay: functional. Put shortly: as §1
For assay [10], the system named is Enterococcus faecalis. Briefly: Antibacterial activity against Enterococcus faecalis ATCC 29212 assessed as diameter of zone inhibition measured after 18 hrs by CLSI disc diffusion method. It is filed as functional. A digest of the protocol: as §5
In assay [11] the test system is Acinetobacter baumannii. Briefly: Antibacterial activity against Acinetobacter baumannii ATCC 19606 measured after 18 hrs by CLSI broth dilution method. It is filed as functional. Conditions: ATCC 19606, 18 h. A digest of the protocol:
as §2

In assay [12] the test system is Pichia kudriavzevii. Briefly: Antifungal activity against Candida krusei ATCC 6258 assessed as diameter of zone inhibition incubated for 24 hrs by CLSI disc diffusion method. Type of assay: functional. Put shortly: as §4
Assay [13] deals with Burkholderia cepacia. Briefly: Antibacterial activity against Burkholderia cepacia ATCC 25416 assessed as diameter of zone inhibition measured after 18 hrs by CLSI disc diffusion method. It is filed as functional. A digest of the protocol: as §5
The test system of assay [14] is Bordetella bronchiseptica. Briefly: Antibacterial activity against Bordetella bronchiseptica ATCC 4617 measured after 18 hrs by CLSI broth dilution method. Type of assay: functional. Conditions: ATCC 4617, 18 h. Put shortly:
as §2

For assay [15], the system named is Proteus mirabilis. Briefly: Antibacterial activity against Proteus mirabilis ATCC 12453 measured after 18 hrs by CLSI broth dilution method. The settings on record: ATCC 12453, 18 h. Type of assay: functional. A digest of the protocol:
as §2

For assay [16], the system named is Candida parapsilosis. Briefly: Antifungal activity against Candida parapsilosis ATCC 22019 assessed as decrease in fungal cell growth at 0.78 to 12.5 mg/L incubated for 24 hrs by CLSI broth dilution method. Type of assay: functional. The settings on record: Lodderomyces parapsilosis, ATCC 22019, 24 h. Put shortly: as §6
Assay [17] has as its system Serratia marcescens. Briefly: Antibacterial activity against Serratia marcescens ATCC 13880 measured after 18 hrs by CLSI broth dilution method. Type of assay: functional. Conditions: ATCC 13880, 18 h. Put shortly: as §2
The test system of assay [18] is Staphylococcus aureus. Briefly: Antibacterial activity against Staphylococcus aureus ATCC 6538P assessed as diameter of zone inhibition measured after 18 hrs by CLSI disc diffusion method. Type of assay: functional. A digest of the protocol: as §5
Assay [19] concerns Klebsiella pneumoniae. Conditions: ATCC 13883.
The test system of assay [20] is Stenotrophomonas maltophilia. Briefly: Antibacterial activity against Stenotrophomonas maltophilia ATCC 13637 assessed as fold reduction of MIC in presence of efflux pump inhibitor PAbetaN incubated for 18 hrs by broth microdilution method. It is filed as functional. Put shortly: as §3

By MBC is commonly meant the smallest concentration meeting the test's criterion for killing. A low value points to more potent killing. The MIC is the smallest concentration in the dilution series that meets the test's criterion for growth inhibition. On to `C[Si]1(C)OB(O)c2cc(C=O)cc(F)c21`, for which the MBC stood at 200 µg/mL (≈ 893 µM) in assay [1] and 100 µg/mL (≈ 446 µM) in assay [9]. The MIC in [2] was greater than 400 µg/mL; in assay [3], 200 µg/mL (≈ 893 µM); in [7], greater than 400 µg/mL; in [8] it was greater than 400 µg/mL; in assay [11] it was greater than 400 µg/mL; in assay [14] it was greater than 400 µg/mL. In addition, the MIC is greater than 400 µg/mL in assay [15], 400 µg/mL (≈ 1790 µM) in assay [16] and greater than 400 µg/mL in assay [17]. The figures for the “fold change (FC)” value in assay [4] and in assay [20] were 16 and 8, respectively. Also, the “diameter of the inhibition zone (DIZ)” value in assay [5], in assay [6], in assay [10], in [12] and in [13] was “inactive” throughout. Further, the “diameter of the inhibition zone (DIZ)” value in assay [18] was 22 mm. In assay [19], the DIZ entry is “inactive”.

Consider `C[Si]1(C)OB(O)c2c(C=O)cc(F)c(F)c21`, for which the results for the MBC in [1] and in [9] were 400 µg/mL (≈ 1650 µM) and 100 µg/mL (≈ 413 µM), respectively. Besides, the minimal inhibitory concentration (MIC) in assay [2] is greater than 400 µg/mL; in assay [3] it was 400 µg/mL (≈ 1650 µM); in assay [7], greater than 400 µg/mL; in assay [8], greater than 400 µg/mL; in assay [11], 400 µg/mL (≈ 1650 µM); in [14], 400 µg/mL (≈ 1650 µM). Moreover, the MIC in assay [15] is greater than 400 µg/mL; in assay [16], 100 µg/mL (≈ 413 µM); in assay [17], greater than 400 µg/mL. Besides, the “fold change (FC)” value in assay [4] is listed as 64; in assay [20], 4. In addition, the results for the “diameter of the inhibition zone (DIZ)” value in assay [5] and in assay [18] were 11 mm and 21 mm, respectively. Further, the “diameter of the inhibition zone (DIZ)” value in assay [6], in assay [10], in assay [12] and in [13] was “inactive” throughout. Also, the DIZ entry in [19] is “inactive”.

As to `C[Si]1(C)OB(O)c2ccc(Cl)cc21`, the values for the MBC in assay [1] and in [9] were 50 µg/mL (≈ 235 µM) and 400 µg/mL (≈ 1880 µM), respectively. Further, the minimal inhibitory concentration (MIC) in [2] was greater than 400 µg/mL; in assay [3], 50 µg/mL (≈ 235 µM); in assay [7] it was 25 µg/mL (≈ 118 µM); in assay [8], 400 µg/mL (≈ 1880 µM); in assay [11], 400 µg/mL (≈ 1880 µM); in assay [14], 400 µg/mL (≈ 1880 µM). The MIC in assay [15] was greater than 400 µg/mL; in assay [16] it was 25 µg/mL (≈ 118 µM); in [17] it was greater than 400 µg/mL. Also, the “fold change (FC)” value in assay [4] is on record as 64; in assay [20], 16. For the same compound, the “diameter of the inhibition zone (DIZ)” value in assay [5] is given as 28 mm; in assay [6] it was 19 mm; in assay [10], 17 mm; in assay [12] it was 26 mm; in [13], 11 mm; in assay [18], 20 mm. Further, the DIZ entry in assay [19] is “inactive”.

Regarding `C[Si]1(C)OB(O)c2ccc(Cl)c(Cl)c21`, the minimal bactericidal concentration (MBC) in assay [1] is 50 µg/mL (≈ 202 µM); in [9] it was 100 µg/mL (≈ 405 µM). For the same compound, the minimal inhibitory concentration (MIC) was greater than 400 µg/mL in [2]; 25 µg/mL (≈ 101 µM) in assay [3]; 12.5 µg/mL (≈ 50.6 µM) in [7]; 400 µg/mL (≈ 1620 µM) in [8]; 400 µg/mL (≈ 1620 µM) in assay [11]; 100 µg/mL (≈ 405 µM) in assay [14]. Also, the minimal inhibitory concentration (MIC) in assay [15] was greater than 400 µg/mL; in assay [16], 12.5 µg/mL (≈ 50.6 µM); in assay [17], greater than 400 µg/mL. For the same compound, the entries for the “fold change (FC)” value in assay [4] and in [20] were 64 and 32, respectively. For the same compound, the “diameter of the inhibition zone (DIZ)” value was 33 mm in [5]; 13 mm in [6]; 21 mm in assay [10]; 29 mm in assay [12]; 23 mm in assay [18]. In assay [13], the “diameter of the inhibition zone (DIZ)” value was “inactive”. For the same compound, the DIZ entry in [19] is “inactive”.

For the compound `C[Si]1(C)OB(O)c2ccc(C(F)(F)F)cc21`, the MBC in assay [1] was 50 µg/mL (≈ 203 µM); in assay [9], 100 µg/mL (≈ 406 µM). Also, the MIC in assay [2] was greater than 400 µg/mL; in [3], 25 µg/mL (≈ 102 µM); in assay [7], 200 µg/mL (≈ 813 µM); in assay [8] it was greater than 400 µg/mL; in assay [11] it was 400 µg/mL (≈ 1630 µM); in assay [14] it was 400 µg/mL (≈ 1630 µM). The values for the minimal inhibitory concentration (MIC) in [15], in assay [16] and in assay [17] were greater than 400 µg/mL, 100 µg/mL (≈ 406 µM) and greater than 400 µg/mL, respectively. For the same compound, the “fold change (FC)” value in assay [4] and in [20] was 16 each time. The “diameter of the inhibition zone (DIZ)” value in [5] is reported as 14 mm; in assay [6], 14 mm; in assay [10] it was 12 mm; in [12], 13 mm; in assay [18], 20 mm. The “diameter of the inhibition zone (DIZ)” value in [13] was “inactive”. Moreover, the DIZ result in [19] is “inactive”.

As for `C[Si]1(C)OB(O)c2cc(B(O)O)cc(F)c21`, the MBC in [1] and in [9] was 400 µg/mL (≈ 1670 µM) each time. The minimal inhibitory concentration (MIC) is greater than 400 µg/mL in [2]; 200 µg/mL (≈ 834 µM) in assay [3]; 50 µg/mL (≈ 208 µM) in assay [7]; greater than 400 µg/mL in assay [8]; greater than 400 µg/mL in assay [11]; greater than 400 µg/mL in assay [14]. Moreover, the MIC in assay [15] was greater than 400 µg/mL; in assay [16], 100 µg/mL (≈ 417 µM); in assay [17] it was greater than 400 µg/mL. The “fold change (FC)” value stood at 8 in [4] and 16 in [20]. The “diameter of the inhibition zone (DIZ)” value in assay [5], in [6], in [12] and in assay [13] was “inactive” throughout. Also, the “diameter of the inhibition zone (DIZ)” value in [10] was found to be 12 mm; in [18] it was 18 mm. Besides, the DIZ result in assay [19] was “inactive”.

For the origin of these results see ChEMBL document CHEMBL4346672, “Antimicrobial and KPC/AmpC inhibitory activity of functionalized benzosiloxaboroles” (Eur J Med Chem, 2019).
